Results as given in ChEMBL document CHEMBL1157576, “Development of selective and reversible pyrazoline based MAO-A inhibitors: Synthesis, biological evaluation and docking studies” (Bioorg Med Chem, 2010).

Key:
Format in all cases: tissue-based
[1] = target: T1, Amine oxidase [flavin-containing] B (Rattus norvegicus, UniProt P19643); assay: Competitive inhibition of MAOB in rat liver homogenate after 60 mins by Lineweaver-Burke plot analysis; details: read-out: Kic
T1 sequence (P19643 whole entry): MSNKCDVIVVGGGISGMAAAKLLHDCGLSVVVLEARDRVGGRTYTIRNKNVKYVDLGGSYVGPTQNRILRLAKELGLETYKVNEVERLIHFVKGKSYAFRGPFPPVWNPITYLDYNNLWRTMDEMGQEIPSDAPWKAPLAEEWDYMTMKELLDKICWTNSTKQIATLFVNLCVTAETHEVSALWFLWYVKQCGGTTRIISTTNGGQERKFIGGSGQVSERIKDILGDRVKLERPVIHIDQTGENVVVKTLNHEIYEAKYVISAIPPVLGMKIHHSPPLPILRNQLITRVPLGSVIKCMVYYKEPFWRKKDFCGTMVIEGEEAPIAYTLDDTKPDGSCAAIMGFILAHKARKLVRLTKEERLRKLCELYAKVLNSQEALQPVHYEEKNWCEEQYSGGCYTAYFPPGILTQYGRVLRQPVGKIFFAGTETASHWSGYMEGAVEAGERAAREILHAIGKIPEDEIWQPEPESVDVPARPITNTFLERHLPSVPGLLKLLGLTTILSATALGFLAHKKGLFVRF

[2] = target: T2, Amine oxidase [flavin-containing] A (Rattus norvegicus, UniProt P21396); assay: Competitive inhibition of MAOA in rat liver homogenate after 60 mins by Lineweaver-Burke plot analysis; details: read-out: Kic
T2 sequence (P21396 whole entry): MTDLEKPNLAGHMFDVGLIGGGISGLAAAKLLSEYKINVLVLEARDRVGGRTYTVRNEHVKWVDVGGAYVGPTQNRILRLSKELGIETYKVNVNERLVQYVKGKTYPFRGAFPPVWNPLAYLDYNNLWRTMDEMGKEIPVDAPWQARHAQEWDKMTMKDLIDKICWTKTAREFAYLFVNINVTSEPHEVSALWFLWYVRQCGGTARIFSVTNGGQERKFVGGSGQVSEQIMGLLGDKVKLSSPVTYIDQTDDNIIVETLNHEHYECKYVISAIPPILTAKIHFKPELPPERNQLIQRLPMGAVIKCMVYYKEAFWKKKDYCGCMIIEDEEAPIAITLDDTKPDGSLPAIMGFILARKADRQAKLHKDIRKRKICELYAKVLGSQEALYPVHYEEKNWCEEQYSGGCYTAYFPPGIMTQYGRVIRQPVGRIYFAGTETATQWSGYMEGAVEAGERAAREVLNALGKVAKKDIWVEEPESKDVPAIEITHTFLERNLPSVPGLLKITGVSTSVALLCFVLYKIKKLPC

[3] = target: T2, Amine oxidase [flavin-containing] A; assay: Reversible inhibition of MAOA in rat liver homogenate assessed as recovery of enzyme activity at 1 to 1000 uM up to 24 hrs by dialysis
Method in brief: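 Rat liver MAO was incubated with compound (1–1000 µM, DMSO ≤1%) at 37 °C for 0–60 min. It was then dialysed for 24 h at 37 °C against potassium phosphate buffer, pH 7.6. Recovered activity was measured by the Holt coupled assay using p-tyramine, with absorbance read at 498 nm.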

Row | Structure (SMILES) | Ki [1] [µM] | Ki [2] [nM] | Activity [3]
1 | COc1cccc(NC(=S)N2N=C(c3ccc(O)cc3)CC2c2ccco2)c1 (configuration not stated) | 460 | 176 | Active
2 | COc1ccccc1NC(=S)N1N=C(c2ccc(O)cc2)CC1c1ccco1 (configuration not stated) | 174 | 755 | Active
3 | Oc1ccc(C2=NN(C(=S)Nc3ccccc3)C(c3cccs3)C2)cc1 (configuration not stated) | 47 | 480 | Active
4 | Cc1ccc(NC(=S)N2N=C(c3ccc(O)cc3)CC2c2cccs2)cc1 (configuration not stated) | 71.5 | 351 | Active
5 | Cc1ccc(NC(=S)N2N=C(c3ccc(O)cc3)CC2c2ccco2)cc1 (configuration not stated) | 5010 | 480 | Active
6 | Cc1ccccc1NC(=S)N1N=C(c2ccc(O)cc2)CC1c1cccs1 (configuration not stated) | 70.2 | 281 | Active
7 | COc1cccc(NC(=S)N2N=C(c3ccc(O)cc3)CC2c2cccs2)c1 (configuration not stated) | 1100 | 181 | Active
8 | COc1ccccc1NC(=S)N1N=C(c2ccc(O)cc2)CC1c1cccs1 (configuration not stated) | 44 | 301 | Active

Next, values leading:

Row | Ki [1] [µM] | Ki [2] [nM] | Activity [3] | Structure (SMILES)
9 | 7150 | 501 | Active | COc1ccc(NC(=S)N2N=C(c3ccc(O)cc3)CC2c2cccs2)cc1 (configuration not stated)
10 | 580 | 591 | Active | Cc1cccc(NC(=S)N2N=C(c3ccc(O)cc3)CC2c2ccco2)c1 (configuration not stated)
11 | 2210 | 150 | Active | Cc1cccc(NC(=S)N2N=C(c3ccc(O)cc3)CC2c2cccs2)c1 (configuration not stated)
12 | 1060 | 950 | Active | COc1ccc(NC(=S)N2N=C(c3ccc(O)cc3)CC2c2ccco2)cc1 (configuration not stated)
13 | 28.8 | 231 | Active | Cc1ccccc1NC(=S)N1N=C(c2ccc(O)cc2)CC1c1ccco1 (configuration not stated)
14 | 778 | 701 | Active | Oc1ccc(C2=NN(C(=S)Nc3ccccc3)C(c3ccco3)C2)cc1 (configuration not stated)
